Activity calls are given as the source filed them.
What was measured:
[1] = test system: Gardnerella vaginalis; assay: Antibacterial activity against Gardnerella vaginalis-mediated vaginal infection in woman assessed as effect on vaginal pH at 0.5% treated via intravaginal gels every 12 hrs for 2 days measured post application; assay type: functional, organism-based; details: Vagina
In short: (§1)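 Women self-applied vaginal gels containing 0, 0.5 or 5% GML in a warming-gel vehicle every 12 h for 2 days. Vaginal pH was measured at visit 1 (before the first dose) and visit 2, and the two visits were compared.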

[2] = test system: Lactobacillus; assay: Antibacterial activity against Lactobacillus-mediated vaginal infection in woman at 0.5% treated via intravaginal gels every 12 hrs for 2 days measured post application; assay type: functional; details: Vagina
In short: (§2)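 Double-blind randomized study. Women self-applied intravaginal gel (warming-gel vehicle) with 0, 0.5 or 5% GML every 12 h for 2 days. Swabs were taken before and just after the first dose and 12 h after the last dose, placed in 1 ml Todd Hewitt broth, serially diluted and plated on chocolate agar (37°C, 7% CO2, up to 3 days). Organisms were identified by colony features as CFU/ml secretions, visit 1 vs visit 2. Detection limit 10^2 CFU/ml.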

[3] = test system: Gardnerella vaginalis; assay: Antibacterial activity against Gardnerella vaginalis-mediated vaginal infection in woman at 0.5% treated via intravaginal gels every 12 hrs for 2 days measured post application; assay type: functional, organism-based; details: Vagina; in short: as §2
[4] = test system: Lactobacillus; assay: Antibacterial activity against Lactobacillus-mediated vaginal infection in woman at 5% treated via intravaginal gels every 12 hrs for 2 days measured post application; assay type: functional; details: Vagina; in short: as §2
[5] = test system: Lactobacillus; assay: Antibacterial activity against Lactobacillus-mediated vaginal infection in woman assessed as effect on vaginal pH at 5% treated via intravaginal gels every 12 hrs for 2 days measured post application; assay type: functional; details: Vagina; in short: as §1
[6] = organism: Homo sapiens; assay: Toxicity in woman with Gardnerella vaginalis-mediated vaginal infection assessed as adverse events at 5% treated via intravaginal gels every 12 hrs for 2 days measured post application; assay type: organism-based, Vagina; details: in vivo, other
[7] = test system: Candida; assay: Antifungal activity against Candida-mediated vaginal infection in woman at 0.5% treated via intravaginal gels every 12 hrs for 2 days measured post application; assay type: functional, organism-based; details: Vagina; in short: as §2
[8] = test system: Candida albicans; assay: Antifungal activity against Candida albicans SC5314 clinical isolate at 100 ug/ml after 24 hrs; assay type: functional, organism-based
In short: (§3)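 Candida species (C. albicans SC5314 and clinical isolates, C. glabrata, C. kefyr, C. parapsilosis, C. tropicalis, C. krusei) grown 24 h at 37°C with 200 rpm shaking in 25 ml Todd Hewitt broth with GML at 0, 50, 100 or 500 μg/ml. CFU were counted at time points by serial dilution and plating. Fungicidal was defined as a ≥3-log CFU/ml drop.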

[9] = test system: Nakaseomyces glabratus; assay: Antifungal activity against Candida glabrata assessed as => 3-log drop in number of fungal CFU/ml at 500 ug/ml after 4 to 8 hrs; assay type: functional, organism-based; in short: as §3
[10] = test system: Lactobacillus; assay: Antibacterial activity against Lactobacillus-mediated vaginal infection in woman assessed as effect on vaginal pH at 0.5% treated via intravaginal gels every 12 hrs for 2 days measured post application; assay type: functional; details: Vagina; in short: as §1
[11] = organism: Homo sapiens; assay: Toxicity in woman with Candida-mediated vaginal infection assessed as adverse events at 5% treated via intravaginal gels every 12 hrs for 2 days measured post application; assay type: organism-based, Vagina; details: in vivo, other
[12] = test system: Candida; assay: Antifungal activity against Candida-mediated vaginal infection in woman assessed as effect on vaginal pH at 5% treated via intravaginal gels every 12 hrs for 2 days measured post application; assay type: functional, organism-based; details: Vagina; in short: as §1
[13] = test system: Gardnerella vaginalis; assay: Antibacterial activity against Gardnerella vaginalis assessed as => 3-log drop in number of fungal CFU/ml at 1 to 10 ug/ml after 24 hrs; assay type: functional, organism-based
[14] = test system: Candida tropicalis; assay: Antifungal activity against Candida tropicalis assessed as => 3-log drop in number of fungal CFU/ml at 500 ug/ml after 4 to 8 hrs; assay type: functional, organism-based; in short: as §3
[15] = test system: Gardnerella vaginalis; assay: Antibacterial activity against Gardnerella vaginalis-mediated vaginal infection in woman assessed as effect on vaginal pH at 5% treated via intravaginal gels every 12 hrs for 2 days measured post application; assay type: functional, organism-based; details: Vagina; in short: as §1
[16] = organism: Homo sapiens; assay: Toxicity in woman with vaginal infection assessed as adverse events at 5% treated via intravaginal gels every 12 hrs for 2 days measured post application; details: in vivo, other
[17] = test system: Gardnerella vaginalis; assay: Antibacterial activity against Gardnerella vaginalis-mediated vaginal infection in woman at 5% treated via intravaginal gels every 12 hrs for 2 days measured post application; assay type: functional, organism-based; details: Vagina; in short: as §2
[18] = test system: Candida; assay: Antifungal activity against Candida-mediated vaginal infection in woman assessed as effect on vaginal pH at 0.5% treated via intravaginal gels every 12 hrs for 2 days measured post application; assay type: functional, organism-based; details: Vagina; in short: as §1
[19] = test system: Candida parapsilosis; assay: Antifungal activity against Candida parapsilosis assessed as => 3-log drop in number of fungal CFU/ml at 500 ug/ml after 4 to 8 hrs; assay type: functional, organism-based; in short: as §3
[20] = test system: Candida albicans; assay: Antifungal activity against Candida albicans SC5314 assessed as => 3-log drop in number of fungal CFU/ml at 100 ug/ml after 4 to 8 hrs; assay type: functional, organism-based; in short: as §3
[21] = test system: Pichia kudriavzevii; assay: Antifungal activity against Candida krusei assessed as => 3-log drop in number of fungal CFU/ml at 500 ug/ml after 4 to 8 hrs; assay type: functional, organism-based; in short: as §3
[22] = test system: Kluyveromyces marxianus; assay: Antifungal activity against Candida pseudotropicalis kefyr assessed as => 3-log drop in number of fungal CFU/ml at 100 ug/ml after 4 to 8 hrs; assay type: functional, organism-based; in short: as §3
[23] = test system: Candida; assay: Antifungal activity against Candida-mediated vaginal infection in woman at 5% treated via intravaginal gels every 12 hrs for 2 days measured post application; assay type: functional, organism-based; details: Vagina; in short: as §2

CCCCCCCCCCCC(=O)OCC(O)CO (stereo not drawn) [GLYCEROL MONOLAURATE]
Activity [1]: inactive | Activity [2]: inactive | Activity [3]: Active | Activity [4]: inactive | Activity [5]: inactive | Activity [6]: Non-toxic | Activity [7]: Active | Activity [8]: Active | Activity [9]: Active | Activity [10]: inactive | Activity [11]: Non-toxic | Activity [12]: inactive | Activity [13]: Active | Activity [14]: Active | Activity [15]: inactive | Activity [16]: Non-toxic | Activity [17]: Active | Activity [18]: inactive | Activity [19]: Active | Activity [20]: Active | Activity [21]: Active | Activity [22]: Active | Activity [23]: Active

Reference: ChEMBL document CHEMBL1240373, “Glycerol monolaurate inhibits Candida and Gardnerella vaginalis in vitro and in vivo but not Lactobacillus” (Antimicrob Agents Chemother, 2010)
